Experimental data published in ChEMBL document CHEMBL1143872, “Design, synthesis, and preliminary evaluation of 4-(6-(3-nitroguanidino)hexanamido)pyrrolidine derivatives as potential iNOS inhibitors” (Bioorg Med Chem, 2008).

Target: T1, Nitric oxide synthase, inducible (Mus musculus, UniProt P29477)
T1 sequence (P29477 whole entry): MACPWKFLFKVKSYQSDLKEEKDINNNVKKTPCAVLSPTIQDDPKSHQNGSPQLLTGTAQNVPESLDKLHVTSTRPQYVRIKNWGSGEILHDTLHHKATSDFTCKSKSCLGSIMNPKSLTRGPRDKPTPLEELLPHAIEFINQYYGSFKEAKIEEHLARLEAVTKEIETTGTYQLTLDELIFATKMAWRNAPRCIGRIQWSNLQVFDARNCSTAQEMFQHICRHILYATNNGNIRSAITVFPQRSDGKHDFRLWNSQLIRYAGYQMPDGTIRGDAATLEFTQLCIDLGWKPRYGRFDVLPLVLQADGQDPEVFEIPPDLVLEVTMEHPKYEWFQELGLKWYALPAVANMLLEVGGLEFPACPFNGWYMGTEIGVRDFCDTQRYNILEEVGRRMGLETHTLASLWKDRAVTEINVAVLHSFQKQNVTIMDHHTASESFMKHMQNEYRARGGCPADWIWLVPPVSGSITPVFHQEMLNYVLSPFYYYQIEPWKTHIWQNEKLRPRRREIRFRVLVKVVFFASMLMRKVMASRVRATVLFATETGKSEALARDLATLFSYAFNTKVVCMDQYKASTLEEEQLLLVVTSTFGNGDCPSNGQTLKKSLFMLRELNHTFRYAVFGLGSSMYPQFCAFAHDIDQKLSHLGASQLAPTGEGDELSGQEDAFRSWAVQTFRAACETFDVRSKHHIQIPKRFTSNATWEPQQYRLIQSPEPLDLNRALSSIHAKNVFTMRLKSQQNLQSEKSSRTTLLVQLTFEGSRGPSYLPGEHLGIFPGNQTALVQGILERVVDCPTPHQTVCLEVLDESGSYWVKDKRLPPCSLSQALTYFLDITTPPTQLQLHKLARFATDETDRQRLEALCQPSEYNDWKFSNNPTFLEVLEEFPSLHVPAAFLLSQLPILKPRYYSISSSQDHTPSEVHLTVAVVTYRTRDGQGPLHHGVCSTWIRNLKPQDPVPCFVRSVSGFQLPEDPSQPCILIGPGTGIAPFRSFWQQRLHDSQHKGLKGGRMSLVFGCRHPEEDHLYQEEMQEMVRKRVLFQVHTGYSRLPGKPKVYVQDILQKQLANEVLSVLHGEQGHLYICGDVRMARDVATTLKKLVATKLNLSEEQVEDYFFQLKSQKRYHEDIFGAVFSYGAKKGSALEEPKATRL
Assay: Inhibition of inducible NOS mediated nitric oxide production in LPS-activated Kunming mouse macrophages
How it was run: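 Peritoneal exudate cells from female Kunming mice (18–22 g), elicited 2 d earlier by ip 3% starch (1 mL). Cells (10^6/well) precultured 4 h at 37 °C in DMEM with 5% FCS, then washed to keep the adherent macrophages (>95% by Giemsa). Stimulated with LPS 10 µg/mL plus graded compound for 20 h. Nitrite/nitrate measured after nitrate reductase conversion, read colorimetrically. Inhibition % calculated, IC50 read graphically. L-NNA positive control.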

Question: Which IC50 does the source give for `N=C(NCCCCCC(=O)N[C@@H]1CN[C@H](C(=O)Nc2cc(Cl)cc(Cl)c2)C1)N[N+](=O)[O-]` here?
Answer: The IC50 was 87.3 µM.

Question: With `N=C(NCCCCCC(=O)N[C@@H]1CN[C@H](C(=O)NC2CCCCC2)C1)N[N+](=O)[O-]` as the compound, how does the IC50 read?
Answer: Its IC50 is 7.37 µM.

Question: `N=C(NCCCCCC(=O)N[C@@H]1CN[C@H](C(=O)Nc2ccccc2F)C1)N[N+](=O)[O-]` was tested. Which IC50 did it give?
Answer: The IC50 was 13.1 µM.

Question: Which IC50 does the source give for `N=C(NCCCCCC(=O)N[C@@H]1CN[C@H](C(=O)Nc2ccc(F)cc2)C1)N[N+](=O)[O-]` here?
Answer: The IC50 was 87 µM.

Question: Which IC50 does the source give for `Cc1ccc(NC(=O)[C@@H]2C[C@H](NC(=O)CCCCCNC(=N)N[N+](=O)[O-])CN2)cc1Cl` here?
Answer: Its IC50 is 2.5 µM.

Question: `N=C(NCCCCCC(=O)N[C@@H]1CN[C@H](C(=O)Nc2ccc(Cl)cc2)C1)N[N+](=O)[O-]` was tested. Which IC50 did it give?
Answer: The IC50 was 80 µM.

Question: How did the IC50 turn out when `N=C(NCCCCCC(=O)N[C@@H]1CN[C@H](C(=O)Nc2ccc(F)c(F)c2F)C1)N[N+](=O)[O-]` was run?
Answer: The IC50 was 36.2 µM.

Question: With `N=C(NCCCCCC(=O)N[C@@H]1CN[C@H](C(=O)Nc2ccc(F)c(F)c2)C1)N[N+](=O)[O-]` as the compound, how does the IC50 read?
Answer: The IC50 was 2.68 µM.

Question: For `N=C(NCCCCCC(=O)N[C@@H]1CN[C@H](C(=O)Nc2ccccc2)C1)N[N+](=O)[O-]`, which IC50 is on record?
Answer: The IC50 was 2.36 µM.

Question: With `N=C(NCCCCCC(=O)N[C@@H]1CN[C@H](C(=O)Nc2cc(Cl)ccc2Cl)C1)N[N+](=O)[O-]` as the compound, how does the IC50 read?
Answer: Its IC50 is 105 µM.

Question: How did the IC50 turn out when `N=C(NCCCCCC(=O)N[C@@H]1CN[C@H](C(=O)Nc2cccc([N+](=O)[O-])c2)C1)N[N+](=O)[O-]` was run?
Answer: The IC50 was 46 µM.

Question: For `N=C(NCCCCCC(=O)N[C@@H]1CN[C@H](C(=O)Nc2ccc([N+](=O)[O-])cc2)C1)N[N+](=O)[O-]`, which IC50 is on record?
Answer: The IC50 was 25 µM.

Question: How did the IC50 turn out when `Cc1cccc(NC(=O)[C@@H]2C[C@H](NC(=O)CCCCCNC(=N)N[N+](=O)[O-])CN2)c1` was run?
Answer: The IC50 was 120 µM.

Question: With `Cc1ccccc1NC(=O)[C@@H]1C[C@H](NC(=O)CCCCCNC(=N)N[N+](=O)[O-])CN1` as the compound, how does the IC50 read?
Answer: The IC50 was 119 µM.

Question: For `COc1ccc(NC(=O)[C@@H]2C[C@H](NC(=O)CCCCCNC(=N)N[N+](=O)[O-])CN2)cc1`, which IC50 is on record?
Answer: The IC50 was 26.7 µM.

Question: How did the IC50 turn out when `N=C(NCCCCCC(=O)N[C@@H]1CN[C@H](C(=O)Nc2ccc(Cl)cc2Cl)C1)N[N+](=O)[O-]` was run?
Answer: The IC50 was 15.5 µM.

Question: `N=C(NCCCCCC(=O)N[C@@H]1CN[C@H](C(=O)Nc2ccccc2Cl)C1)N[N+](=O)[O-]` was tested. Which IC50 did it give?
Answer: Its IC50 is 108 µM.

Question: `N=C(NCCCCCC(=O)N[C@@H]1CN[C@H](C(=O)Nc2ccc(F)cc2F)C1)N[N+](=O)[O-]` was tested. Which IC50 did it give?
Answer: Its IC50 is 139 µM.

Question: `Cc1ccc(NC(=O)[C@@H]2C[C@H](NC(=O)CCCCCNC(=N)N[N+](=O)[O-])CN2)c(C)c1` was tested. Which IC50 did it give?
Answer: The IC50 was 120 µM.

Question: For `N=C(NCCCCCC(=O)N[C@@H]1CN[C@H](C(=O)NCc2ccccc2)C1)N[N+](=O)[O-]`, which IC50 is on record?
Answer: Its IC50 is 43.5 µM.

Question: For `N=C(NCCCCCC(=O)N[C@@H]1CN[C@H](C(=O)Nc2ccc(Br)cc2)C1)N[N+](=O)[O-]`, which IC50 is on record?
Answer: Its IC50 is 74.6 µM.

Question: Which IC50 does the source give for `N=C(NCCCCCC(=O)N[C@@H]1CN[C@H](C(=O)Nc2cccc(Cl)c2)C1)N[N+](=O)[O-]` here?
Answer: The IC50 was 13 µM.

Question: `Cc1ccc(NC(=O)[C@@H]2C[C@H](NC(=O)CCCCCNC(=N)N[N+](=O)[O-])CN2)cc1` was tested. Which IC50 did it give?
Answer: The IC50 was 123 µM.

Question: With `N=C(NCCCCCC(=O)N[C@@H]1CN[C@H](C(=O)Nc2cc(F)cc(F)c2)C1)N[N+](=O)[O-]` as the compound, how does the IC50 read?
Answer: The IC50 was 11.7 µM.

Question: `CCOc1ccc(NC(=O)[C@@H]2C[C@H](NC(=O)CCCCCNC(=N)N[N+](=O)[O-])CN2)cc1` was tested. Which IC50 did it give?
Answer: The IC50 was 162 µM.

Question: `N=C(NCCC[C@H](N)C(=O)O)N[N+](=O)[O-]` [NITROARGININE] was tested. Which IC50 did it give?
Answer: Its IC50 is 14.7 µM.
